Source: PubChem BioAssay (Broad Institute)
Only some compounds are listed: those with a hit (about 2.2% of all), similar ones and a draw of the others.
FGF22 binding-1 – binders of recombinant human FGF22 by thermal shift. Q9HCT0. SYPRO orange fluorescence; percent of sucrose octasulfate shift, DMSO zero. activity (Tm shift, normalised), % at 9.99 µM. 1.5% of 340,000 active. AID 651658;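 active = mean Tm shift, scaled 0 neutral to 100 positive control, at about 1.3% or above, every replicate too, limit read from the data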
F508del corr – correctors of CFTR F508del function in bronchial epithelial cells. CFBE cells, YFP halide quenching; stimulated with forskolin plus potentiator P3; % fluorescence drop versus neutral controls. 0.36% of 350,000 active. activity (quench increase), % at 7.58 µM;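 active = mean added fluorescence quench of at least 8% versus neutral control, with both replicates also reaching 8%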;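 also: cells transiently co-express mutant CFTR-F508del with the halide-sensitive YFP; corrector assay measuring rescue of mutant channel to the surface after 24 h compound exposure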
dFosB act – enhances mouse delta FosB homodimer DNA binding. P13346. purified delta FosB, TAMRA-CDK5 oligo fluorescence polarization; percent of positive-control signal above neutral wells. activation, % at 25 µM. 0.99% of 340,000 active. AID 493131;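 active = mean activation above about 17%, with every replicate also reaching it, limit read from the data, passing the limit was not always enough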
S100A4 MyoIIA – blocks human S100A4 binding to myosin IIA peptide | P26447 | S100A4/TAMRA-MyoIIA peptide fluorescence polarization | inhibition, % at 10.7 µM | 0.14% of 360,000 active | AID 652163;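 active = mean inhibition of at least 70% across replicates, with every replicate also reaching that level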
Target sequence (P26447 whole entry, looked up): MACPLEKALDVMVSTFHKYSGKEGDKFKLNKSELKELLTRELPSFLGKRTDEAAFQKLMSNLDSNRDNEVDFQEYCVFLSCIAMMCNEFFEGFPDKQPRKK
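assay system = human S100A4 monomer with TAMRA-labelled myosin IIA peptide | also added = labelled myosin peptide probe, 5 nM | incubation = 5 min between mix addition and reading | control set = DMSO and TFP controls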
FGF22 binding-2 – FGF22 (human) binding in thermal shift; shares compounds with FGF22 binding-1; recombinant FGF22 thermal shift, SYPRO orange fluorescence; thermal shift activity, °C (ΔTm) at 38 µM; 2% of 1,000 active;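 active = fitted rise in melting shift crosses a set limit at or below the top valid dose tested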
TSA no protein – shows thermal shift signal without protein, FGF22 counter-screen. shares compounds with FGF22 binding-1. 2% of 1,000 active. AC50, µM (highest dose often 38 µM). AID 743019. compound-only SYPRO orange thermal shift counter-screen, no protein;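 active = rising signal whose fitted curve reaches the 0.54 level within the top valid dose, showing a melting point, actives reach about 13 µM in these data; inactive = the rest, including activity in the opposite direction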; also: value is where the raw curve crosses a fixed level and not half-maximal
Active calls of the source: *; i = inactive; nt = no result given; [ ] = remark or other dose.

SMILES	FGF22 binding-1	F508del corr	dFosB act	S100A4 MyoIIA	FGF22 binding-2	TSA no protein
Cc1noc(C)c1NC(=O)N(C)C[C@H]1Oc2ccc(NC(=O)CCCCCC(=O)Nc3ccccc3N)cc2CC(=O)N([C@@H](C)CO)C[C@@H]1C	0	1	nt	7	nt	nt
COc1cc(NC(=O)c2ccc(Cl)cc2)c(OC)cc1NC(=O)CN1CCCCC1	1	-1	-6	-2	nt	nt
COc1cccc(NC(=O)N(C)C[C@@H]2Oc3cc(-c4ccccc4F)ccc3S(=O)(=O)N([C@@H](C)CO)C[C@H]2C)c1	1.7*	-3	nt	-7	0.076[42 µM]	i
COc1cc(/C=N/NC(=O)CCn2c3ccccc3c3ccccc32)ccc1O	2.1*	0	1	-1	0.038	13µM*
CCCC(=O)Nc1ccc(Cl)c(NC(=O)c2ccco2)c1	nt	nt	-9	nt	nt	nt
COc1cccc(NC(=O)N(C)C[C@H]2OCc3ccccc3-c3ccccc3C(=O)N([C@@H](C)CO)C[C@H]2C)c1	0	1	nt	-31	nt	nt
COc1ccc(C(=O)N2CCCCC2)cc1S(=O)(=O)Nc1cccc(C(=O)O)c1	1.7*	-1	0	-3	0.22	11µM*
COc1ccc(NC(=O)c2ccc(-c3csc(C)n3)cc2)cc1	0	1	4	-2	nt	nt
CN(C)C(=O)c1cccc(-c2ccc3c(c2)[C@@H]2[C@@H](CCN2C(=O)C2CCCCC2)[C@@H](CO)N3)c1	0	0	nt	nt	nt	nt
